Rows were chosen to be rich in hits. Some 2.3% of all compounds tested hit in one or more screens of this group.
TRPC6 inh: blocks the mouse TRPC6 cation channel | Q61143 | HEK293-TRPC6, membrane potential dye, ACh-evoked depolarization; hits give low values | B-score at 10 µM | 310,000 compounds, 1.1% hits;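 active = B-score under library mean minus 3 SD, initial fluorescence not abnormally high, positive integrated signal ratio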;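 also: B-score derived from integrated fluorescence ratio over the kinetic read; more negative B-score means stronger inhibition of depolarization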
TRPC4 block: blocks the mouse TRPC4 cation channel. 300,000 compounds, 0.39% hits. AID 2247. B-score at 10 µM. HEK293 TRPC4beta/mu-opioid, DAMGO-evoked Fluo4 calcium flux; hits give low values;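 active = B-score over 3 SD under the library average, no early fluorescence shift, positive overall ratio signal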
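System: stable TRPC4beta/mu-opioid receptor HEK293 cells; Dosing: single-point compound dosing; Measured by: Fluo4 Ca2+ flux fluorescence; Read-out basis: per-well B score of integrated baseline-normalized Fluo4 ratio.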
TRPC6 act: activators of mouse TRPC6 channel | HEK293-TRPC6 membrane potential dye fluorescence; hits give high values | 310,000 compounds, 0.13% hits | B-score at 10 µM;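 active = B-score of the integrated fluorescence ratio above library mean plus 3 SD, and starting fluorescence ratio within library mean plus 5 SD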;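 also: higher score means more depolarization so channel activation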
TRPC4 PAM: allosteric potentiators of mouse TRPC4 channel; Q9QUQ5; HEK293 TRPC4beta/mu-opioid, DAMGO EC20, Fluo-4 Ca2+ flux; hits give high values; B-score at 10 µM; 310,000 compounds, 0.42% hits;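 active = B-score of calcium response area above 5 SD of library B-scores, with initial fluorescence ratio within 5 SD of library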;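 also: B-score of integrated fluorescence ratio over time as area under calcium response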
TRPC4 act: TRPC4 (mouse) channel activation; Q9QUQ5; B-score at 10 µM; 310,000 compounds, 0.49% hits; HEK293 TRPC4beta/mu-opioid, Fluo4 calcium fluorescence; hits give high values;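 active = B-score above 5 SD of library B-scores, and initial fluorescence ratio not above library mean plus 5 SD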;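 also: positive B-score marks a calcium rise read as TRPC4 activation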
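System – HEK293 cells stably co-expressing mouse TRPC4beta and mu-opioid receptor · Signal – Fluo4 calcium-sensitive dye fluorescence, kinetic, 1 Hz baseline · Benchmarks – buffer (low) and maximal DAMGO (high) · Read-out – B score of integrated fluorescence ratio per well · Incubation – dye loading 45 min room temperature, 110 s kinetic read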
Numbers without * were called inactive; i = inactive.

SMILES	TRPC6 inh	TRPC4 block	TRPC6 act	TRPC4 PAM	TRPC4 act
CC1CC(C)CN(CCCOc2ccccc2[N+](=O)[O-])C1 (stereo not given)	i	i	i	i	48*
CCOC(=O)C1=NNC(C(=O)c2ccccc2)C1c1ccc(C)cc1 (stereo not given)	i	-8*	i	i	i
Cc1cc(OCCCn2ccnc2)ccc1C(C)C	i	i	i	i	i
O=C1CCCc2ccccc2N1Cc1ccccc1	i	i	i	i	i
CCCS(=O)(=O)c1c(S(=O)(=O)CCC)c2ccc(C(N)=O)cn2c1C(=O)c1ccc(OC)cc1	i	i	i	20*	i
CN(C)CCN(C(=O)c1ccc2c(c1)CCCC2)c1nc2c(F)cccc2s1	i	i	i	i	i
O=S(=O)(Nc1ccc(S(=O)(=O)Nc2cccc3ccccc23)cc1)c1ccccc1	i	i	i	15*	i
O=C(CC1S/C(=N\S(=O)(=O)c2ccccc2)N(c2ccccc2)C1=O)Nc1ccc(F)cc1 (stereo not given)	i	i	i	10*	i
C=CS(=O)(=O)c1sc(Cl)c(N2CCOCC2)c1[N+](=O)[O-]	i	-6*	i	i	i
O=C(CN1C(=O)NC2(CCOc3ccccc32)C1=O)c1ccc[nH]1 (stereo not given)	i	i	i	i	i
CN1C2C=C(N(CCc3ccccc3)C(=O)c3ccc(Cl)cc3)CC1CC2 (stereo not given)	i	i	i	i	99*
CCOC(=O)C1=NN(c2ccccc2C)C2=NC(C)=C(C(=O)OC)C(c3cccc(OC)c3)N12 (stereo not given)	i	-5*	i	i	i
COc1ccc(/C=C/CN2CCC(Oc3ccc(C(=O)N4CCCCC4)cc3)CC2)cc1	i	i	i	i	i
O=c1ccc(-c2ccc(S(=O)(=O)NCC3CCN(Cc4cccc(F)c4)CC3)s2)n[nH]1	i	i	i	10*	i
CC(C)Cn1c(CN(C)Cc2ccccc2)nc2c1c(=O)n(C)c(=O)n2C	i	i	i	i	i
COc1ccc(C(=O)Nc2ccccc2N2CCN(C(=O)c3ccccc3)CC2)cc1Br	i	-6*	i	i	i
Cn1cc(CN2CCCCC2CO)c(-c2ccc(Oc3ccccc3)cc2)n1 (stereo not given)	i	-7*	i	i	i
O=C(c1cc(COc2ccc(F)cc2Cl)on1)N(CCO)Cc1cccs1	i	i	i	11*	i
CCCCCCCCCn1c2c(c(=N)c3c1CCC3)CCCC2	i	i	i	i	i
C=CCNC(=S)N1CCN(c2ncc(C(F)(F)F)cc2Cl)CC1	i	i	i	11*	i
Cc1cc(OCCCCCn2ccnc2)cc(C)c1Cl	i	i	i	i	75*
CCCCOc1ccc(C2CCC(C(C)=O)C(C)C2)cc1 (stereo not given)	i	i	i	i	i
CN1CCN(NC(=O)CN(C)S(=O)(=O)c2cc(Cl)ccc2Cl)CC1	i	i	i	i	84*
CC(C)Oc1cccc(C(=O)C2CCCN(Cc3ccc4nonc4c3)C2)c1 (stereo not given)	i	i	i	i	i
CCCCc1nc2cc(C(=O)NCc3ccccn3)ccc2o1	i	i	i	i	i
SMILES	TRPC6 inh	TRPC4 block	TRPC6 act	TRPC4 PAM	TRPC4 act
Nc1nc(SCC(=O)N2CCCC2)[nH]c(=O)c1NC(=O)c1cccs1	i	i	i	i	i
O=C(CCCCCNC(=O)N1CCn2c1nc1ccccc12)N[C@@H](Cc1ccccc1)C(=O)O	i	i	i	i	i
CCCC(=O)NC(=S)Nc1ccc(S(=O)(=O)Nc2ccc(OCC)cc2)cc1	i	i	i	i	i
CN1CCN(c2ccc(CNS(=O)(=O)c3ccsc3)cc2)CC1	i	i	i	22*	i
Cc1ccc(CN2CCSc3ccc(C(=O)NCCCN4CCOCC4)cc32)cc1	i	i	i	i	i
Cc1ccc(OCC(=O)NCCS(=O)(=O)N2CCN(c3ccccc3)CC2)cc1	i	i	i	i	i
CN[C@@H]1CC[C@H](c2ccc(Cl)c(Cl)c2)c2ccccc21	i	i	i	14*	i
COc1ccccc1NC(=O)CSc1nnnn1-c1ccccc1F	i	i	i	i	73*
COc1cc(-c2noc(C)c2C#Cc2ccsc2)cc(OC)c1OC	i	i	i	i	i
COc1ccc(C(CNC(=O)Cc2ccc(-c3ccccc3)cc2)N(C)C)cc1 (stereo not given)	i	i	i	i	202*
CCCc1nc2ccccc2n1Cc1ccccc1OC	i	-7*	i	i	i
O=C1CCC(=O)N1c1ccc(NC2CCN(Cc3ccccc3)CC2)c([N+](=O)[O-])c1	i	i	i	i	83*
COc1ccc(CNCc2cn(-c3cccc(F)c3)nc2-c2ccc(C)o2)cc1	i	i	i	i	103*
Cc1ccccc1N(C(=O)c1snc(C(N)=O)c1N)C(C(=O)NC1CCCCC1)c1ccc(O)cc1 (stereo not given)	i	i	i	i	i
COC(=O)c1ccccc1NC(=O)C1CCCC1	i	i	i	i	i
O=C1C=C(O)CC(c2ccc(Cl)cc2)C1 (stereo not given)	i	i	i	i	i
CCn1c(=O)c(C(=O)NNC(=O)c2ccccc2F)c(O)c2ccccc21	i	i	i	i	114*
Cc1nn(-c2cccc(Cl)c2)c2nc(C(F)(F)F)[nH]c(=O)c12	i	-8*	i	i	i
CCCc1nnc(SCC(=O)N2CCCCC2C)n1CCOC (stereo not given)	i	i	i	i	i
COC(=O)N/N=C/c1cn(Cc2ccc(F)cc2)c2ccccc12	i	i	i	i	i
CC(C)C[C@H](NC(=O)N1CC(=O)Nc2ccccc21)C(=O)N[C@@H](Cc1ccccc1)C(=O)O	i	i	i	i	i
Cc1ccc(CNC(=O)CSc2nc(=O)n3ccccc3n2)cc1	i	-6*	i	i	i
CC1CCCCC1NC(=O)c1cc2ccccc2o1 (stereo not given)	i	i	i	30*	i
COC(=O)[C@H](Cc1ccccc1)NC(=O)C1(OC(C)=O)CC(OC(C)=O)C(OC(C)=O)C(OC(C)=O)C1 (stereo not given in full)	i	i	i	i	i
